Positions of bridges follow the written chain, without caps; N, C: chain ends. Non-standard residues stand in square brackets, D forms with d. Residues, ends and D or L forms follow the SMILES beside them. dBip = N[C@H](Cc1ccc(-c2ccccc2)cc1)C(=O)O; dPhe(4-Cl) = N[C@H](Cc1ccc(Cl)cc1)C(=O)O; 2Nal = N[C@@H](Cc1ccc2ccccc2c1)C(=O)O; d2Nal = N[C@H](Cc1ccc2ccccc2c1)C(=O)O; 3Pal = N[C@@H](Cc1cccnc1)C(=O)O
Experiments:
[1] = target: Somatostatin receptor type 1 (Homo sapiens, UniProt P30872); assay: Binding affinity towards cloned human somatostatin 1 (hsst) receptor
Sequence of Somatostatin receptor type 1 (P30872 whole entry): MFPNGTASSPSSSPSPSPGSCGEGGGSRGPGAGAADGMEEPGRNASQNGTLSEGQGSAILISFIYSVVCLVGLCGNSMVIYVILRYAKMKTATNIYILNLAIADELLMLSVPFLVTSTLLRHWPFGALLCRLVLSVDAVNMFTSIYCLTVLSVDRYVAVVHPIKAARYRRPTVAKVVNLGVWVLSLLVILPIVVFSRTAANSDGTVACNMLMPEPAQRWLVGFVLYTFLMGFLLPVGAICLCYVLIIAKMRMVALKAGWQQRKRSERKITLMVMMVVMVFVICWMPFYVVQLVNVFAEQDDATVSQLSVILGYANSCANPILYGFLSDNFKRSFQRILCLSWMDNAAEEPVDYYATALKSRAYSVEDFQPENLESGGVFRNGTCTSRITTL
Method in brief: (§1)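 Membranes from CHO-K1 cells stably transfected with the human receptor subtype (calcium phosphate transfection, G418 selection), homogenised and washed in Tris-HCl. Separated by filtration on PEI-soaked GF/C filters; nonspecific binding with 1.0 µM SRIF.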

Somatostatin receptor = assay: Compound was tested for in vitro SRIF inhibition of GH release in rats; type: functional
Method in brief: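 Adult male rat anterior pituitary cells, dispersed with trypsin/DNase, cultured 4-5 days. Then 3 h at 37 °C in medium 199 with 1% BSA, GHRH(1-29)NH2 1 nM and SRIF 1 nM, with analogue at six doses (up to 10 µM, some to 100 µM), triplicate wells. GH in medium measured by double-antibody RIA. Antagonist IC50 taken from n separate dose-response curves.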

[2] = target: Somatostatin receptor type 4 (Homo sapiens, UniProt P31391); assay: Binding affinity towards cloned human somatostatin 4 (hsst) receptor
Sequence of Somatostatin receptor type 4 (P31391 whole entry): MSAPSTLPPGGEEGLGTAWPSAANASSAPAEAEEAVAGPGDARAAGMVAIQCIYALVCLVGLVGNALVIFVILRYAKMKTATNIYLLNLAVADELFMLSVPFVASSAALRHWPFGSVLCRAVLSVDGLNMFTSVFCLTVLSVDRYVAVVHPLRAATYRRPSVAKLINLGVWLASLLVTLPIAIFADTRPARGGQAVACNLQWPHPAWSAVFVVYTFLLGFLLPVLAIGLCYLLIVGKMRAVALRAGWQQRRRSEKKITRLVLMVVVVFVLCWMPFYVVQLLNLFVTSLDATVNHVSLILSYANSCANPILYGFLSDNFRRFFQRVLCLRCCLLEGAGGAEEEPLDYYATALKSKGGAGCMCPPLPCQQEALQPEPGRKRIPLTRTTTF

[3] = target: Somatostatin receptor type 3 (Homo sapiens, UniProt P32745); assay: Binding affinity towards cloned human somatostatin 3 (hsst) receptor; method in brief: as §1
Sequence of Somatostatin receptor type 3 (P32745 whole entry): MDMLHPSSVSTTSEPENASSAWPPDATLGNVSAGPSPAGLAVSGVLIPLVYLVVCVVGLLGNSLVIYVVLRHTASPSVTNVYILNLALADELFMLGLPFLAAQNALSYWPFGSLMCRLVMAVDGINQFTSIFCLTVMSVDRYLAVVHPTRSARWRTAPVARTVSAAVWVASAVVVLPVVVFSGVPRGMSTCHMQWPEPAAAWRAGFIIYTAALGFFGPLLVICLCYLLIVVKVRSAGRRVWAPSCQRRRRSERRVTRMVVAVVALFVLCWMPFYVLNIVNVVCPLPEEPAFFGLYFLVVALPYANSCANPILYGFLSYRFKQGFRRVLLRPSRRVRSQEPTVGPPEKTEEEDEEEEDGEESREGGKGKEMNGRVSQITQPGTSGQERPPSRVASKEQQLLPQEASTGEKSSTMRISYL

[4] = target: Somatostatin receptor type 2 (Homo sapiens, UniProt P30874); assay: Binding affinity towards cloned human somatostatin 2 (hsst) receptor; method in brief: as §1
Sequence of Somatostatin receptor type 2 (P30874 whole entry): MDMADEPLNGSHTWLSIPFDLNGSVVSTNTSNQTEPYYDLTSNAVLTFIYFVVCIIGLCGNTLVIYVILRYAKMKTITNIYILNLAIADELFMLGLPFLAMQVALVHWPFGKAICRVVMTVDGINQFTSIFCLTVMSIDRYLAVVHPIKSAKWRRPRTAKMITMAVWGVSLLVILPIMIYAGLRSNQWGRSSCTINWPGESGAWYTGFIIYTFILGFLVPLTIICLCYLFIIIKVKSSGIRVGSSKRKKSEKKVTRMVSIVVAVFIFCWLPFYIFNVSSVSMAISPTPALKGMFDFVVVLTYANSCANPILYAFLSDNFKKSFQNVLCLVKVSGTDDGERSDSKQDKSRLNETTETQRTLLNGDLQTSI

[5] = target: Somatostatin receptor type 5 (Homo sapiens, UniProt P35346); assay: Binding affinity towards cloned human somatostatin 5 (hsst) receptor; method in brief: as §1
Sequence of Somatostatin receptor type 5 (P35346 whole entry): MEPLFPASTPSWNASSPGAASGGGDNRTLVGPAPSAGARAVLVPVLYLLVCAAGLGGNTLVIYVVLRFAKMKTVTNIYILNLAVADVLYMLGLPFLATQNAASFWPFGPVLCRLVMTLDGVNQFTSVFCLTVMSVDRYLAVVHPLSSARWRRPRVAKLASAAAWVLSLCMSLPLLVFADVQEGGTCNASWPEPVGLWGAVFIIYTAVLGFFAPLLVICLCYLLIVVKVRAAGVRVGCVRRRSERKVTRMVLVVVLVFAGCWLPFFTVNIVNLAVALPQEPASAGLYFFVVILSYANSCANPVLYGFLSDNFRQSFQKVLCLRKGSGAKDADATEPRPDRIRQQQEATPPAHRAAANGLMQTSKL

SMILES | IC50 [1] [µM] | IC50 (Somatostatin receptor) [µM] | IC50 [2] [µM] | IC50 [3] [µM] | Ki [4] [µM] | Ki [5] [µM]
CC(C)[C@@H]1NC(=O)[C@H](CCCCN)NC(=O)[C@@H](Cc2c[nH]c3ccccc23)NC(=O)[C@H](Cc2cccnc2)NC(=O)[C@H](NC(=O)[C@@H](N)Cc2ccc3ccccc3c2)CSSC[C@@H](C(=O)N[C@@H](Cc2ccc3ccccc3c2)C(N)=O)NC1=O (H-[2Nal][dC][3Pal][dW]KVC[2Nal]-NH2; disulfide 2-7) | 0.506 | 0.0151 | 1 | 0.171 | 0.0759 | 0.524
CC(C)[C@@H]1NC(=O)[C@H](CCCCN)NC(=O)[C@@H](Cc2c[nH]c3ccccc23)NC(=O)[C@H](Cc2ccc(O)cc2)NC(=O)[C@H](NC(=O)[C@H](N)Cc2ccc(-c3ccccc3)cc2)CSSC[C@@H](C(=O)N[C@@H](Cc2ccc3ccccc3c2)C(N)=O)NC1=O (H-[dBip][dC]Y[dW]KVC[2Nal]-NH2; disulfide 2-7) | 1.44 | 0.81 | 1 | 0.466 | 0.793 | 0.243

Second part, the compound after the results:

IC50 [1] [µM] | IC50 (Somatostatin receptor) [µM] | IC50 [2] [µM] | IC50 [3] [µM] | Ki [4] [µM] | Ki [5] [µM] | SMILES
1 | 3.03 | 2.84 | 1.13 | 0.706 | 1.84 | CC(C)[C@H](NC(=O)[C@H](CCCCN)NC(=O)[C@@H](Cc1c[nH]c2ccccc12)NC(=O)[C@H](Cc1ccc(O)cc1)NC(=O)[C@@H](Cc1ccc(Cl)cc1)NC(=O)[C@@H](N)Cc1ccc2ccccc2c1)C(=O)N[C@@H](Cc1ccccc1)C(=O)N[C@H](C(N)=O)[C@@H](C)O (H-[2Nal][dPhe(4-Cl)]Y[dW]KVFT-NH2)
1 | 3.96 | 1 | 0.0899 | 0.144 | 0.0216 | CC(C)[C@H](NC(=O)[C@H](CCCCN)NC(=O)[C@@H](Cc1c[nH]c2ccccc12)NC(=O)[C@H](Cc1ccc(O)cc1)NC(=O)[C@@H](Cc1ccc(Cl)cc1)NC(=O)[C@H](N)Cc1ccc2ccccc2c1)C(=O)N[C@@H](Cc1ccccc1)C(=O)N[C@H](C(N)=O)[C@@H](C)O (H-[d2Nal][dPhe(4-Cl)]Y[dW]KVFT-NH2)
0.494 | 1.36 | 0.312 | 0.292 | 0.0685 | 0.744 | CC(C)[C@@H]1NC(=O)[C@H](CCCCN)NC(=O)[C@@H](Cc2c[nH]c3ccccc23)NC(=O)[C@H](Cc2ccc(O)cc2)NC(=O)[C@@H](NC(=O)[C@H](N)Cc2ccc3ccccc3c2)CSSC[C@H](C(=O)N[C@@H](Cc2ccc3ccccc3c2)C(N)=O)NC1=O (stereo in doubt; 23)

Source: ChEMBL document CHEMBL1131316, “Potent antagonists of somatostatin: synthesis and biology” (J Med Chem, 1998)
